Calls of active or inactive are those of the source. No cut-off for these calls is given here.
Experiments:
[1] = biological target: Potassium-transporting ATPase (Canis familiaris); assay: Inhibitory activity of gastric proton-pump enzyme H+/K+ ATPase was determined at 50 uM
Rattus norvegicus [2] = assay: Gastric antisecretory activity against gastric secretion in the pylorus-ligated rat at a dose of 30 mg/Kg; format: functional, Stomach
In short: (§1)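 Conscious rats, pylorus ligated under ether anesthesia; drug or vehicle injected into the duodenum. Killed 2 h after surgery. Stomach contents centrifuged, then titrated to pH 7.0 for acid output (uEq/h per 100 g body weight). Inhibition calculated versus vehicle-treated rats. Means ± SE of 5-10 animals; Student's t test, p < 0.05.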

[3] = biological target: Potassium-transporting ATPase (Canis familiaris); assay: Inhibitory activity against dog gastric proton-pump enzyme H+/K+ ATPase
[4] = biological target: Potassium-transporting ATPase (Canis familiaris); assay: The compound was tested in vitro for inhibition of gastric proton-pump enzyme H+/K+ ATPase
Rattus norvegicus [5] = assay: Gastric antisecretory activity against gastric secretion in the pylorus-ligated rat at a dose of 60 mg/kg; format: functional, Stomach
In short: as §1

[6] = system: Potassium-transporting ATPase (Canis familiaris); assay: Percent inhibition of gastric proton-pump enzyme H+/K+ ATPase was determined at 50 uM; conditions: Canis lupus familiaris, Stomach
Rattus norvegicus [7] = assay: Gastric antisecretory activity against gastric secretion in the pylorus-ligated rat at a dose of 60 mg/Kg; format: functional, Stomach
In short: as §1

Rattus norvegicus [8] = assay: Gastric antisecretory activity against gastric secretion in the pylorus-ligated rat at a dose of 10 mg/Kg; format: functional, Stomach
In short: as §1

[9] = system: Potassium-transporting ATPase (Canis familiaris); assay: Percent inhibition of gastric proton-pump enzyme H+/K+ ATPase was determined at 10 uM; conditions: Canis lupus familiaris, Stomach
Rattus norvegicus [10] = assay: Gastric antisecretory activity against gastric secretion in the pylorus-ligated rat at a dose of 33 mg/Kg; format: functional, Stomach
In short: as §1

[11] = biological target: Dog Kidney Na+, K+-ATPase (Canis lupus familiaris, UniProt P50997); assay: Tested against canine renal Na+/K+ ATPase
Rattus norvegicus [12] = assay: Gastric antisecretory activity against gastric secretion in the pylorus-ligated rat at a dose of 26 mg/Kg; format: functional, Stomach
In short: as §1

Rattus norvegicus [13] = species: Rattus norvegicus; assay: Antisecretory activity in a pylorus-ligated rat model
Canis familiaris = assay: Antisecretory activity in Heidenhain pouch dog model at 2 mg/kg, iv; format: functional, organism-based; set-up: dose 2 mg/kg; conditions: Canis lupus familiaris
In short: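 Heidenhain pouch dogs on pentagastrin infusion; drug or vehicle given iv at 2 mg/kg, 90 min after the infusion started. Gastric juice collected at 30-min intervals, ten collections per dog. Acid titrated to pH 7.4 with 0.1 N NaOH. Effect = lowest acid output after drug versus mean output immediately before drug.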

| Structure (SMILES) | IC50 [3] | inhibition [6] | Activity (Rattus norvegicus [7]) | also measured |
| --- | --- | --- | --- | --- |
| CC(=O)Oc1ccc(-c2csc(N=C(N)N)n2)cc1OC(C)=O.Cl | – | – | – | IC50 [1]: 27 µM; Activity (Rattus norvegicus [2]): 15% |
| Cc1cc(-c2nc(N=C(N)N)sc2C)c[nH]1 | 1.2 µM | 100% | – | IC50 [4]: 1 µM; Activity (Rattus norvegicus [5]): 36% |
| Cl.N/C(=N\Cc1ccccc1)Nc1nc(-c2ccc(O)c(O)c2)cs1 | 0.3 µM | 111% | – | Activity (Rattus norvegicus [2]): 2.5% |
| Br.COc1ccc(-c2csc(N=C(N)N)n2)cc1 | – | – | 87% | Activity (Rattus norvegicus [2]): 26%; Activity (Rattus norvegicus [8]): 27% |
| Cc1cccc2c(-c3csc(N=C(N)N)n3)c[nH]c12 | 7.6 µM | – | – | inhibition [9]: 55% |
| Cl.N=C(N)Nc1nc(-c2c[nH]c3ccc(Br)cc23)cs1 | 0.96 µM | – | -43% | inhibition [9]: 90% |
| N=C(N)Nc1nc2c(s1)CCc1ccccc1-2 | – | – | – | IC50 [1]: 21 µM |
| Cc1ccc(-c2csc(N=C(N)N)n2)[nH]1.O=C(O)/C=C\C(=O)O | 45 µM | 76% | – | Activity (Rattus norvegicus [10]): 50% |
| COc1ccc2[nH]cc(-c3csc(NC(=N)NCc4ccccc4)n3)c2c1.Cl | 4.3 µM | 95% | 48% | – |
| Cc1[nH]ccc1-c1csc(NC(=N)NCc2ccccc2)n1.O=C(O)/C=C\C(=O)O | 6 µM | 93% | – | Activity (Rattus norvegicus [2]): 60% |
| Cc1cc(-c2csc(N=C(N)N)n2)c[nH]1 | 25 µM | 70% | – | IC50 [11]: > 100 µM; Activity (Rattus norvegicus [12]): 50% |
| Cl.N=C(NCc1ccccc1)Nc1nc(-c2c[nH]c3ccc(Br)cc23)cs1 | 0.7 µM | 105% | 52% | – |
| Cl.N=C(N)Nc1nc(-c2c[nH]c3ccc(Cl)cc23)cs1 | 1.8 µM | 89% | 22% | IC50 [4]: 1.8 µM |
| CN/C(=N\CCSCc1nc[nH]c1C)NC#N [CIMETIDINE] | – | – | – | ED50 (Rattus norvegicus [13]): 11 mg/kg |
| Cc1ccc2c(-c3csc(N=C(N)N)n3)c[nH]c2c1.Cl | – | 64% | 42% | – |
| CC(=O)Oc1ccc(-c2csc(NC(=N)NCc3ccccc3)n2)cc1OC(C)=O.Cl | – | – | – | IC50 [1]: > 50 µM; Activity (Rattus norvegicus [2]): -1% |
| N=C(NCc1ccccc1)Nc1nc(-c2cc3ccccc3[nH]2)cs1 | 16 µM | 61% | – | – |
| Cc1ccc(-c2csc(NC(=N)NCc3ccccc3)n2)n1S(=O)(=O)c1ccccc1 | 26 µM | 57% | – | – |

| Structure (SMILES) | IC50 [3] | inhibition [6] | Activity (Rattus norvegicus [7]) | also measured |
| --- | --- | --- | --- | --- |
| Cc1[nH]c2ccc(Cl)cc2c1-c1nc(N=C(N)N)sc1C | 0.6 µM | 103% | – | – |
| Cc1ccc2c(-c3csc(NC(=N)NCc4ccccc4)n3)c[nH]c2c1 | 1.6 µM | 98% | – | – |
| Cl.N=C(N)Nc1nc(-c2ccc(O)c(O)c2)cs1 | 1.5 µM | 100% | -149% | – |
| Cc1[nH]c2ccc(Cl)cc2c1-c1nc(NC(=N)NCc2ccccc2)sc1C | 1.1 µM | 100% | – | – |
| Cc1[nH]c2ccccc2c1-c1nc(NC(=N)NCc2ccccc2)sc1C.Cl | – | – | 69% | IC50 [1]: 5.3 µM; Activity (Rattus norvegicus [2]): 47% |
| Cc1[nH]ccc1-c1nc(NC(=N)NCc2ccccc2)sc1C | 8.8 µM | 80% | – | – |
| N=C(N)Nc1nc(-c2ccc[nH]2)cs1 | 30 µM | 68% | – | – |
| N=C(NCc1ccccc1)Nc1nc(-c2c[nH]c3ccccc23)cs1 | 1.5 µM | 102% | – | – |
| Cc1[nH]ccc1-c1nc(N=C(N)N)sc1C.Cl | 1.3 µM | 102% | 46% | IC50 [4]: 1 µM |
| Cc1cc(-c2csc(NC(=N)NCc3ccc(Cl)cc3)n2)c[nH]1 | 7 µM | 95% | – | – |
| Cc1sc(NC(=N)NCc2ccccc2)nc1-c1c[nH]c2ccc(Cl)cc12 | – | 101% | -59% | – |
| COc1ccc2[nH]cc(-c3csc(N=C(N)N)n3)c2c1 | 19 µM | 70% | – | – |
| CN(C)Cc1cccc(-c2csc(N=C(N)N)n2)c1 | 37 µM | 56% | – | – |
| Cc1[nH]c2ccccc2c1-c1nc(N=C(N)N)sc1C.Cl | – | – | 78% | IC50 [1]: 6.2 µM; Activity (Canis familiaris): inactive; Activity (Rattus norvegicus [8]): 51% |
| COc1cccc(-c2csc(N=C(N)N)n2)c1 | 60 µM | 48% | – | – |
| N=C(N)Nc1nc(-c2c[nH]c3ccccc23)cs1 | 9 µM | 91% | – | – |
| N=C(N)Nc1nc(-c2cc3cc(F)ccc3[nH]2)cs1 | 4 µM | 87% | – | – |

From ChEMBL document CHEMBL1125091, “Antiulcer agents. 4-substituted 2-guanidinothiazoles: reversible, competitive, and selective inhibitors of gastric H+,K(+)-ATPase” (J Med Chem, 1990)
